Most compounds without a hit are left out; they make up all but 2.6% or so of the library.
OX1R antag-1 = antagonists of human orexin 1 receptor. O43613. AID 434989. inhibition, % at 5 µM. CHO/OX1R cells, Fluo-8 calcium fluorescence, orexin A. 330,000 compounds, 0.43% hits;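 active = inhibition above its plate's threshold, mean inhibition of all tested compounds on the plate plus 3 SD, cut at about 37% in these data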;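 note: 0% = orexin A challenge wells and 100% = SB-334867-A antagonist wells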
Target sequence (O43613 whole entry, looked up): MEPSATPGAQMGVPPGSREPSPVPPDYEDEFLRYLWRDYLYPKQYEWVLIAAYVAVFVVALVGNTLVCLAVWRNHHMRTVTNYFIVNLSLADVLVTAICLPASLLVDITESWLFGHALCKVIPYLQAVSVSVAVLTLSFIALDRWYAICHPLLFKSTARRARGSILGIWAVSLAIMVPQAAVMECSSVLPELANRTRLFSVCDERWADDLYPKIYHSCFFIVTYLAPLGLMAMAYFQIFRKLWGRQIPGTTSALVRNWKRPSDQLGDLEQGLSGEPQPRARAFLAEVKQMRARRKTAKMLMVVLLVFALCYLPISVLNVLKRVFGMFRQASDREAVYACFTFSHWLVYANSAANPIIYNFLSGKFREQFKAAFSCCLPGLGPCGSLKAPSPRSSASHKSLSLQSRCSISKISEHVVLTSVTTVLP
OX1R antag-2 = OX1R (human) antagonism; O43613; OX1R-expressing cells, FRET antagonist read-out; 330,000 compounds, 1.8% hits; inhibition, % at 6.6 µM; in the data active = inhibition mostly above about 38%, no sharp cut-off; inactive = mostly below about 40%;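 note: 0% = agonist challenge alone and 100% = reference antagonist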
OXTR agonist = activates the human oxytocin receptor | P30559 | CHO-OTR cells, Fluo-8 calcium fluorescence; normalized: DMSO 0%, oxytocin 100% | activation, % at 3 µM | 320,000 compounds, 0.32% hits | AID 2435;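 active = activation above the mean of all tested compounds plus 3 SD, cutoff set per screening run, cut at about 20% in these data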;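 note: peak over basal fluorescence ratio from a 100 s FLIPR kinetic read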
V1aR counter = V1a receptor agonism, counter-screen for OXTR agonists. 320,000 compounds, 0.25% hits. activation, % at 3 µM. CHO-V1R cells, Fluo-8 calcium fluorescence, agonist mode; 0% DMSO, 100% 3 nM vasopressin. AID 2797;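 active = activation above the mean activation of all tested compounds plus 3 SD, per screening run, cut at about 20% in these data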;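 note: signal is peak over basal fluorescence ratio across a 100 second FLIPR read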
OXTR potentiator = human OXTR potentiation | P30559 | CHO-OTR cells, Fluo-8 calcium fluorescence, potentiator mode; 0% = oxytocin EC15, 100% = EC100 | activation, % at 3 µM | 320,000 compounds, 0.061% hits | AID 2445;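 active = activation above that plate's cutoff, the mean activation of tested compounds plus 3 SD, cut at about 6.6% in these data, passing the limit was not always enough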;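 note: 100% uses oxytocin at 75 nM as the full agonist control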
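Dosing: Single dose, 3.0 µM nominal final compound concentration | Material: Human OTR in CHO cells | Technique: Kinetic Fluo-8 calcium fluorescence | Benchmarks: EC15 oxytocin alone as 0%, 75 nM oxytocin as 100% | Probe or stimulus: Oxytocin at about EC15, sub-maximal agonist stimulus | Incubation: Compound 6 min at room temperature before oxytocin, 100 s read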
CHO parental Ca = counter-screen for OX1R antagonists: effect in parental CHO cells. 330,000 compounds, 0.63% hits. parental CHO-K1, ATP-induced calcium, Fluo-8 fluorescence. AID 463079. inhibition, % at 5.6 µM;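 active = inhibition above that plate's mean sample inhibition plus 3 SD, cut at about 26% in these data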;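 note: 0% = ATP-challenged DMSO wells and 100% = DMSO wells without ATP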
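Test system: untransfected parental CHO cell line. Compound: one dose, 5.6 µM nominal. Detection: intracellular calcium via Fluo-8 no-wash fluorescent dye. Measure: % inhibition. Benchmarks: ATP-challenged DMSO wells low, unchallenged DMSO wells high.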
* hit, by the source's call.

Results for C=C(C)C(=O)OCC(O)COc1ccc(C(C)(C)c2ccc(OCC(O)COC(=O)C(=C)C)cc2)cc1 (centres undefined) ?
OX1R antag-1: 25.3; OX1R antag-2: 20.2; OXTR agonist: 9.8; V1aR counter: 10.2; OXTR potentiator: -21.2; CHO parental Ca: 56.8*

Results for CCOc1ccc(NC(=S)Nc2cc(OC)c(Cl)cc2OC)cc1 ?
OX1R antag-1: -12.3; OX1R antag-2: 21.9; OXTR agonist: -0.8; V1aR counter: 0.4; OXTR potentiator: -4.8; CHO parental Ca: -0.3

What do the screens show for `N#C/C(=C/c1ccncc1)c1nc2ccccc2s1`?
OX1R antag-1: 50.6*; OX1R antag-2: 14.8; OXTR agonist: 26.8*; V1aR counter: 55.2*; OXTR potentiator: -6.1; CHO parental Ca: 43.8*

How did Cc1ccc(OCC(=O)NNC(=O)c2ccccc2OCc2c(C)noc2C)cc1 do in these assays?
OX1R antag-1: -26.9; OX1R antag-2: 5.5; OXTR agonist: -1.9; V1aR counter: -0.1; OXTR potentiator: 0.6; CHO parental Ca: -27.2

What do the screens show for `CCS(=O)(=O)N1CCC(C(=O)OCC(=O)c2ccc(Br)cc2)CC1`?
OX1R antag-1: -31.2; OX1R antag-2: 12.3; OXTR agonist: 7.2; V1aR counter: 5.9; OXTR potentiator: -16.7; CHO parental Ca: 49.5*

What do the screens show for `COC(=O)c1ccc(CSc2nc3c(cnn3-c3ccc(F)cc3)c(=O)[nH]2)o1`?
OX1R antag-1: -23.4; OX1R antag-2: 14.4; OXTR agonist: 2.1; V1aR counter: 0.8; OXTR potentiator: 0.4; CHO parental Ca: -15.7

Results for O=C(Nc1ccncc1)c1cccc(S(=O)(=O)N2CCCC2)c1 ?
OX1R antag-1: 6.5; OX1R antag-2: 25.0; OXTR agonist: 4.0; V1aR counter: 8.6; OXTR potentiator: -13.4; CHO parental Ca: -9.6

Results for O=C(CSC1=NS(=O)(=O)c2ccccc2N1)Nc1ccccc1F ?
OX1R antag-1: -0.6; OX1R antag-2: 25.8; OXTR agonist: -0.4; V1aR counter: 1.1; OXTR potentiator: -4.5; CHO parental Ca: -2.9

How did O=C(NC(Cc1c[nH]c2ccccc12)C(=O)Nc1ccc(F)cc1)c1cccs1 (centres undefined) do in these assays?
OX1R antag-1: -11.6; OX1R antag-2: 7.5; OXTR agonist: 1.4; V1aR counter: 1.0; OXTR potentiator: 2.9; CHO parental Ca: -4.1

What do the screens show for `O=C1c2ccccc2S(=O)(=O)c2cc(N3CCOCC3)ccc21`?
OX1R antag-1: -22.5; OX1R antag-2: 56.0*; OXTR agonist: -1.7; V1aR counter: 0.6; OXTR potentiator: -4.1; CHO parental Ca: -16.5

Results for Cc1cc(C(=O)NNC(=O)c2ccccc2F)c2ccccc2n1 ?
OX1R antag-1: -18.5; OX1R antag-2: 7.8; OXTR agonist: -0.2; V1aR counter: 0.0; OXTR potentiator: -5.7; CHO parental Ca: 0.7

Results for CC(=O)N1CCN(c2nc3ccc([N+](=O)[O-])cc3s2)CC1 ?
OX1R antag-1: 3.8; OX1R antag-2: 54.4*; OXTR agonist: 3.2; V1aR counter: 3.1; OXTR potentiator: -23.1; CHO parental Ca: 15.1

Results for Cc1ccc2[nH]c3c(N4CCN(Cc5ccccc5)CC4)ncnc3c2c1 ?
OX1R antag-1: 13.9; OX1R antag-2: 79.6*; OXTR agonist: 10.1; V1aR counter: 8.6; OXTR potentiator: -24.6; CHO parental Ca: 28.5

What do the screens show for `CCCCOC(=O)c1[nH]c2c(c1C)C(=O)CC(c1cc(OC)c(OC)c(OC)c1)C2` (centres undefined)?
OX1R antag-1: 7.8; OX1R antag-2: 35.9; OXTR agonist: 5.8; V1aR counter: 6.4; OXTR potentiator: -7.6; CHO parental Ca: 61.7*

Results for COc1ccc2ccccc2c1C(O)c1nccn1C (centres undefined) ?
OX1R antag-1: -6.6; OX1R antag-2: 64.1*; OXTR agonist: 8.6; V1aR counter: 6.3; OXTR potentiator: -5.8; CHO parental Ca: -0.8

How did c1ccc(CNc2ncnc3scc(-c4cccs4)c23)nc1 do in these assays?
OX1R antag-1: 14.4; OX1R antag-2: 27.7; OXTR agonist: 8.5; V1aR counter: 4.1; OXTR potentiator: -7.6; CHO parental Ca: 43.7*

What do the screens show for `COC(=O)c1ccc2[nH]c(C3(O)CCCCC3)c(C)c2c1`?
OX1R antag-1: -6.5; OX1R antag-2: 17.9; OXTR agonist: -1.3; V1aR counter: -0.8; OXTR potentiator: -3.0; CHO parental Ca: -20.3

How did Cc1ccc(S(=O)(=O)N2[C@@H](c3ccc(F)cc3)C(C(=O)O)=CC[C@H]2c2ccc(Cl)cc2)cc1 do in these assays?
OX1R antag-1: -2.2; OX1R antag-2: 46.3; OXTR agonist: -1.3; V1aR counter: 6.2; OXTR potentiator: -19.3; CHO parental Ca: -10.0

What do the screens show for `O=C1Nc2ccc(Cl)cc2[C@@](C#CC2CC2)(C(F)(F)F)O1`?
OX1R antag-1: 13.7; OX1R antag-2: 20.4; OXTR agonist: -3.0; V1aR counter: -0.7; OXTR potentiator: -19.1; CHO parental Ca: 48.1*

What do the screens show for `COc1ccc(NC(=O)c2cc(-c3ccco3)on2)c(OC)c1`?
OX1R antag-1: -5.8; OX1R antag-2: 16.9; OXTR agonist: -0.9; V1aR counter: 0.4; OXTR potentiator: -6.2; CHO parental Ca: 1.0

What do the screens show for `Cc1nc(NCCc2ccccc2)c2oc3ccccc3c2n1`?
OX1R antag-1: 18.5; OX1R antag-2: 37.1*; OXTR agonist: 7.1; V1aR counter: 3.6; OXTR potentiator: -8.2; CHO parental Ca: 46.2*

Results for Cc1c(CCOC(=O)c2ccc(N3CCOCC3)c([N+](=O)[O-])c2)sc[n+]1CC#N ?
OX1R antag-1: -19.8; OX1R antag-2: 27.6; OXTR agonist: 0.0; V1aR counter: 1.5; OXTR potentiator: -2.9; CHO parental Ca: -10.8

What do the screens show for `CC1(C)CC[C@]2(C(=O)O)CC[C@]3(C)C(=CC[C@@H]4[C@@]5(C)CC[C@H](O[C@@H]6O[C@H](C(=O)O)[C@@H](O)[C@H](O[C@@H]7OC[C@H](O)[C@H](O)[C@H]7O)[C@H]6O)C(C)(C)[C@@H]5CC[C@]43C)[C@@H]2C1`?
OX1R antag-1: 110.8*; OX1R antag-2: 33.6; OXTR agonist: 56.0*; V1aR counter: 108.4*; OXTR potentiator: -13.0; CHO parental Ca: 100.4*

How did CCOc1cccc2c1OC1(C)CC2NC(=O)N1c1cccc(Cl)c1 (centres undefined) do in these assays?
OX1R antag-1: -8.3; OX1R antag-2: 43.7*; OXTR agonist: -2.4; V1aR counter: -0.8; OXTR potentiator: 4.6; CHO parental Ca: -3.5

Results for COC(=O)c1cc(C(=O)OCC(=O)NCc2cccs2)cc([N+](=O)[O-])c1 ?
OX1R antag-1: -21.5; OX1R antag-2: 30.7*; OXTR agonist: -1.6; V1aR counter: -0.9; OXTR potentiator: 1.0; CHO parental Ca: -18.1

How did CCN(CC)c1ccc(C(=O)OCC(=O)Nc2ccccc2-c2ccccc2)cc1 do in these assays?
OX1R antag-1: -2.6; OX1R antag-2: 49.4*; OXTR agonist: 1.1; V1aR counter: 1.6; OXTR potentiator: -14.8; CHO parental Ca: 67.3*

How did CNC(=O)Nc1cccc2cccnc12 do in these assays?
OX1R antag-1: -2.9; OX1R antag-2: 10.5; OXTR agonist: 0.8; V1aR counter: -1.6; OXTR potentiator: -10.2; CHO parental Ca: -10.9

Bioassay records from PubChem.
